Test results: ChEMBL document CHEMBL3085774, “Design of novel potent inhibitors of human uridine phosphorylase-1: synthesis, inhibition studies, thermodynamics, and in vitro influence on 5-fluorouracil cytotoxicity” (J Med Chem, 2013)
Activity calls are given as the source filed them. No cut-off for these calls is given here.

Legend:
[1] = target: T1, Uridine phosphorylase 1 (Homo sapiens, UniProt Q16831); assay: Inhibition of human recombinant UP1 expressed in Escherichia coli Rosetta (DE3) using URD and inorganic phosphate as substrate at 1 uM after 60 seconds by spectrophotometric analysis relative to control
Procedure, shortened: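 Assay mix: 100 mM Tris pH 7.4, 100 nM recombinant hUP1, uridine 50 μM and Pi 2 mM (their Km values), inhibitor 1 μM final. Run 60 s at 37 °C under initial-rate conditions, following A280 decrease as uridine converts to uracil. Percent inhibition relative to uninhibited activity; DMSO control at up to 1% final.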
Target sequence in this assay (Q16831 whole entry, looked up): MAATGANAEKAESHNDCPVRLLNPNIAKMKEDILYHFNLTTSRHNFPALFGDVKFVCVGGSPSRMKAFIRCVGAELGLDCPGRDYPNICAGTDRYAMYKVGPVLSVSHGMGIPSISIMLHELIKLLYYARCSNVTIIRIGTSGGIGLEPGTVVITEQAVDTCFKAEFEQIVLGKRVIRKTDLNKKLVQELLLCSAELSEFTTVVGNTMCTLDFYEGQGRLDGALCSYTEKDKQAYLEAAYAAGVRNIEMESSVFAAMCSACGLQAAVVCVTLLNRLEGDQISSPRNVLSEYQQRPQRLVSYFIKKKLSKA

[2] = test system: HaCaT; assay: Effect on 5-FU-induced cytotoxicity against human HaCaT cells at 30 uM after 72 hrs by MTT assay; assay type: cell-based
Procedure, shortened: (§1)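 5-FU concentration–response over 72 h (HaCat 0.25–20 μM; HT-29 0.25–50 μM; SW-620 0.5–150 μM), with or without 30 μM inhibitor. Seeding and adhesion as for the viability assay. MTT read-out at 495 nm; 5-FU IC50 from semilog curves by nonlinear regression. Three independent experiments in quadruplicate; one-way ANOVA with Bonferroni test.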

[3] = test system: SW-620; assay: Potentiation of 5-FU-induced cytotoxicity against human SW620 cells assessed as reduction in compound IC50 at 30 uM after 72 hrs by MTT assay relative to control; assay type: functional; procedure, shortened: as §1
[4] = target: T1, Uridine phosphorylase 1; assay: Competitive inhibition of human recombinant UP1 expressed in Escherichia coli Rosetta (DE3) using URD as substrate by Lineweaver-Burk plot analysis
Procedure, shortened: (§2)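 Uridine varied 20–600 μM with Pi fixed at 2 mM. Four inhibitor levels from 0.1 to 5 μM, 100 nM hUP1, 100 mM Tris pH 7.4, 37 °C. Uracil formation followed as the fall in A280 under initial-rate conditions. Kis from slopes and Kii from intercepts of Lineweaver–Burk plots; mode taken from line patterns. Duplicate measurements.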
Target sequence in this assay (Q16831 whole entry, looked up): as above

[5] = target: T1, Uridine phosphorylase 1; assay: Uncompetitive inhibition of human recombinant UP1 expressed in Escherichia coli Rosetta (DE3) using inorganic phosphate as substrate by Lineweaver-Burk plot analysis
Procedure, shortened: (§3)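 Pi varied 0.1–12 mM with uridine fixed at 50 μM. Four inhibitor levels (0.1–5 μM), 100 nM enzyme, 100 mM Tris pH 7.4, 37 °C. Initial rates read as decreasing A280. Kis from slopes and Kii from intercepts of Lineweaver–Burk plots; inhibition mode from line patterns. Duplicates.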
Target sequence in this assay (Q16831 whole entry, looked up): as above

[6] = target: T2, Thymidine phosphorylase (Homo sapiens, UniProt P19971); assay: Inhibition of human thymidine phosphorylase
T2 sequence (P19971 whole entry): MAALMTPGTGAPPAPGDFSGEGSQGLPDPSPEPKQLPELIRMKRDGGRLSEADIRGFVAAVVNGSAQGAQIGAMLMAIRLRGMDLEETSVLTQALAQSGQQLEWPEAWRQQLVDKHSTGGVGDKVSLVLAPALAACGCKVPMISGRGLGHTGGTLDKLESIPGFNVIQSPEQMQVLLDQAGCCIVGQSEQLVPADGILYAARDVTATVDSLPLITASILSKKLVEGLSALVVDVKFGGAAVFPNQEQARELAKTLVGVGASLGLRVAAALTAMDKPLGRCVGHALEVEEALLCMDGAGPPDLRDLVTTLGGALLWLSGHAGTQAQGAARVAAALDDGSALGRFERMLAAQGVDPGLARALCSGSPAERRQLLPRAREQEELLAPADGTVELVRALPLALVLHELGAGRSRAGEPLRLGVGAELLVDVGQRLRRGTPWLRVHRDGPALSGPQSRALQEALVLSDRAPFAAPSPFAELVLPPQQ

[7] = test system: HaCaT; assay: Cytotoxicity against human HaCaT cells at 1 to 100 uM after 72 hrs by MTT assay; assay type: cell-based
Procedure, shortened: (§4)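 Cells seeded at 7 × 10³ per well, allowed to adhere 48 h (HaCat) or 24 h (HT-29, SW-620). Exposed 72 h to 1–100 μM compound, 37 °C, 5% CO2. MTT 10% (v/v) for 3 h; formazan dissolved in DMSO and read at 495 nm. Viability relative to untreated cells; controls of medium and 1% DMSO. Mean ± SEM of three experiments in quadruplicate.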

[8] = test system: SW-620; assay: Cytotoxicity against human SW620 cells at 1 to 100 uM after 72 hrs by MTT assay; assay type: functional, cell-based; procedure, shortened: as §4
[9] = target: T1, Uridine phosphorylase 1; assay: Time dependent inhibition of human recombinant UP1 expressed in Escherichia coli Rosetta (DE3) using URD and inorganic phosphate as substrate at 1 uM by spectrophotometric analysis
Procedure, shortened: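 Enzyme (100 nM) preincubated with 1 μM inhibitor (final), then added to the standard reaction mix (Tris pH 7.4, 50 μM uridine, 2 mM Pi, 37 °C) at times up to 30 min. Change in initial velocity followed by A280 and percent inhibition calculated.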
Target sequence in this assay (Q16831 whole entry, looked up): as the sequence (Q16831 whole entry, looked up) above

[10] = test system: HT-29; assay: Cytotoxicity against human HT-29 cells at 1 to 100 uM after 72 hrs by MTT assay; assay type: functional, cell-based; procedure, shortened: as §4
[11] = test system: HT-29; assay: Protection against 5-FU-induced cytotoxicity against human HT-29 cells assessed as increase in compound IC50 at 30 uM after 72 hrs by MTT assay relative to control
[12] = target: T1, Uridine phosphorylase 1; assay: Non-competitive inhibition of human recombinant UP1 expressed in Escherichia coli Rosetta (DE3) using inorganic phosphate as substrate assessed as equilibrium dissociation constant for enzyme-substrate-inhibitor complex by Lineweaver-Burk plot analysis; procedure, shortened: as §3
Target sequence in this assay (Q16831 whole entry, looked up): as the sequence (Q16831 whole entry, looked up) above

[13] = Inhibition of mouse UPase by Dixon plot analysis
[14] = test system: HT-29; assay: Potentiation of 5-FU-induced cytotoxicity against human HT-29 cells assessed as reduction in compound IC50 at 30 uM after 72 hrs by MTT assay relative to control; assay type: functional; procedure, shortened: as §1
[15] = target: T1, Uridine phosphorylase 1; assay: Non-competitive inhibition of human recombinant UP1 expressed in Escherichia coli Rosetta (DE3) using inorganic phosphate as substrate assessed as equilibrium dissociation constant for enzyme-inhibitor complex by Lineweaver-Burk plot analysis; procedure, shortened: as §3
Target sequence in this assay (Q16831 whole entry, looked up): as the sequence (Q16831 whole entry, looked up) above

[16] = target: T1, Uridine phosphorylase 1; assay: Binding affinity to human recombinant UP1 expressed in Escherichia coli Rosetta (DE3) by isothermal titration calorimetric analysis
Procedure, shortened: (§5)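 ITC at 310.15 K (37 °C): 56 μM hUP1 in 50 mM Tris HCl pH 7.4, alone or as binary complex with 10 mM Pi or R1P (50–200 μM, final). One 0.5 μL injection (discarded), then 26 injections of 1.5 μL ligand. Dilution heats subtracted. Fit to one-set-of-sites model for ΔH°, Keq and n; ΔG° and ΔS° calculated.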
Target sequence in this assay (Q16831 whole entry): as the sequence (Q16831 whole entry, looked up) above

[17] = target: T1, Uridine phosphorylase 1; assay: Non-competitive inhibition of human recombinant UP1 expressed in Escherichia coli Rosetta (DE3) using URD as substrate assessed as equilibrium dissociation constant for enzyme-inhibitor complex by Lineweaver-Burk plot analysis; procedure, shortened: as §2
[18] = target: T1, Uridine phosphorylase 1; assay: Non-competitive inhibition of human recombinant UP1 expressed in Escherichia coli Rosetta (DE3) using URD as substrate assessed as equilibrium dissociation constant for enzyme-substrate-inhibitor complex by Lineweaver-Burk plot analysis; procedure, shortened: as §2
[19] = target: T1, Uridine phosphorylase 1; assay: Binding affinity to human recombinant UP1-R1P binary complex expressed in Escherichia coli Rosetta (DE3) at 50 uM R1P by isothermal titration calorimetric analysis; procedure, shortened: as §5
Target sequence in this assay (Q16831 whole entry): as the sequence (Q16831 whole entry, looked up) above

[20] = Half life in mouse plasma; assay type: ADME, cell-free
[21] = target: T1, Uridine phosphorylase 1; assay: Induction of uridine phosphorylase-mediated drug metabolism in human liver

N#Cc1c(-c2ccccc2)cc(O)[nH]c1=O
inhibition [1]: 42%

O=c1cccc(O)[nH]1
inhibition [1]: 38%

O=c1[nH]cc(CNCCO)c(=O)[nH]1
inhibition [1]: 2%

Cc1ccc(O)[nH]c1=O
inhibition [1]: 12%

CCc1cc(O)[nH]c(=O)c1C#N
inhibition [1]: 25%

Cc1c(CN2CCCCC2)c(O)[nH]c(=O)c1C#N
inhibition [1]: 49%

Cc1c(CNCCO)c(O)[nH]c(=O)c1C#N
Activity [2]: Non-toxic
fold change (FC) [3]: 6
Kis [4]: 68 nM
inhibition [1]: 80%
Kii [5]: 127 nM
IC50 [6]: > 100 µM
Activity [7]: Non-toxic
Activity [8]: inactive
inhibition [9]: inactive
Activity [10]: inactive
fold change (FC) [11]: 9

O=c1[nH]c(=O)n(COCCO)cc1Cc1ccccc1
Activity [2]: Non-toxic
Kii [12]: 317 nM
Kis [4]: 130 nM
Ki [13]: 0.1 µM
Activity [14]: inactive
Kis [15]: 547 nM
Kd [16]: 1.2 µM

CCN(CC)Cc1c(O)[nH]c(=O)c(C#N)c1C
inhibition [1]: 25%

Cc1c(CN2CCOCC2)c(O)[nH]c(=O)c1C#N
inhibition [1]: 51%

CC(C)c1cc(O)[nH]c(=O)c1C#N
inhibition [1]: 31%

N#Cc1ccc(O)[nH]c1=O
Kii [12]: 666 nM
inhibition [1]: 67%
Kis [17]: 2610 nM
IC50 [6]: > 100 µM
inhibition [9]: inactive
Kii [18]: 2550 nM
Kis [15]: 565 nM

Cc1cc(O)[nH]c(=O)c1
inhibition [1]: 16%

Cc1c(CNCC(O)CO)c(O)[nH]c(=O)c1C#N (stereo not given)
Kis [4]: 109 nM
inhibition [1]: 78%
Kii [5]: 182 nM
IC50 [6]: > 100 µM
inhibition [9]: inactive

Cc1c(-c2ccccc2)c(O)[nH]c(=O)c1C#N
inhibition [1]: 12%

Cc1cc(O)[nH]c(=O)c1C
inhibition [1]: 9.5%

Cc1cc(O)[nH]c(=O)c1C#N
Activity [2]: Non-toxic
fold change (FC) [3]: 12
inhibition [1]: 70%
Kis [17]: 375 nM
Kii [5]: 332 nM
IC50 [6]: > 100 µM
Activity [7]: Non-toxic
Activity [8]: inactive
inhibition [9]: inactive
Activity [10]: inactive
Activity [14]: inactive
Kii [18]: 635 nM

Cc1c(CNC(CO)CO)c(O)[nH]c(=O)c1C#N
Kis [4]: 94 nM
inhibition [1]: 82%
Kii [5]: 98 nM
IC50 [6]: > 100 µM
inhibition [9]: inactive
Kd [19]: 7 µM

CCCc1cc(O)[nH]c(=O)c1C#N
inhibition [1]: 16%

Cc1c(CN(C)C)c(O)[nH]c(=O)c1C#N
Kis [4]: 99 nM
inhibition [1]: 81%
Kii [5]: 107 nM
IC50 [6]: > 100 µM
inhibition [9]: inactive

O=c1ccn([C@@H]2O[C@H](CO)[C@@H](O)[C@H]2O)c(=O)[nH]1 [URIDINE]
half-life [20]: 2 min
metabolised [21]: > 80%

Cc1c(Cc2ccccc2)c(O)[nH]c(=O)c1C#N
inhibition [1]: 43%

N#Cc1c(Cc2ccccc2)cc(O)[nH]c1=O
inhibition [1]: 2%
